The test system of data set [1] is Canis familiaris. In words: Duration of action to obtain >20% ex vivo collagen induced platelet aggregation was reported, after 20 mg/kg (post-ig) into dogs. The data set is classed as functional, Canis lupus familiaris. The method, boiled down:
(§1)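 Ester prodrugs dosed orally by capsule to conscious beagle dogs (n = 2). Citrated cephalic-vein blood (2 mL) drawn before and at set times after dosing for 24 h or until back to baseline. PRP made by spinning at 260g for 6 min. Aggregation induced with equine tendon collagen (final 33 μg/mL) at 37 °C and followed for 3 min. Duration is the time with >20% inhibition versus predose control.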

In data set [2] the test system is Canis familiaris. The data set can be described thus: Duration of action to obtain >20% ex vivo collagen induced platelet aggregation was reported, after 10 mg/kg (post-ig) into dogs; duration of time >6, <24. The format is functional, Canis lupus familiaris. The method, boiled down:
as §1

Data set [3] relates to Canis familiaris. The data set can be described thus: Duration of action to obtain >20% ex vivo collagen induced platelet aggregation was reported, after 20 mg/kg (post-ig) into dogs; duration of time >3, <6. The data set is classed as functional, Canis lupus familiaris. The procedure, abridged: as §1
Data set [4] in a line: Area under curve of acid 2a was determined by HPLC at a dosage of 54.5 mg/kg administered intragastrically by gavage method in dog. The format is ADME, organism-based. Further details: dose 54.5 mg/kg, route intragastric. Particulars: in vivo, po. The method, boiled down: (§2)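 Six female dogs, 7–12 kg, three per group, fasted 18 h. Prodrug ester given intragastrically as aqueous solution (2 mL/kg) by gavage or in gelatin capsule. Blood (3.5 mL) drawn via femoral vein catheter at 0.5, 1, 1.5, 2, 3, 5, 8, 13, 24 and 48 h, kept on ice, centrifuged, plasma stored at –20 °C. Acid measured in plasma by HPLC; AUC by trapezoidal method, extrapolated to infinity and back to zero.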

Data set [5] concerns Canis familiaris. In words: Area under curve of acid 2a was determined by HPLC at a dosage of 5.45 mg/kg administered intragastrically by capsule method in dog. The format is ADME, organism-based, Canis lupus familiaris. Further details: dose 5.45 mg/kg, route intragastric. Particulars: in vivo, po. The method, boiled down:
as §2

The subject of data set [6] is Canis familiaris. In words: Area under curve of acid 2a was determined by HPLC at a dosage of 54.5 mg/kg administered intragastrically by capsule method in dog. The data set is classed as ADME, organism-based, Canis lupus familiaris. Further details: dose 54.5 mg/kg, route intragastric. As to conditions: in vivo, po. The procedure, abridged:
as §2

For data set [7], the system named is Canis familiaris. In words: Duration of action to obtain >20% ex vivo collagen induced platelet aggregation was reported, after 10 mg/kg (post-ig) into dogs. The format is functional, Canis lupus familiaris. The procedure, abridged:
as §1

In data set [8] the test system is Canis familiaris. The data set can be described thus: Area under curve of acid 2a was determined by HPLC at a dosage of 5.45 mg/kg administered intragastrically by gavage method in dog. The format is ADME, organism-based, Canis lupus familiaris. Set-up: dose 5.45 mg/kg, route intragastric. Particulars: in vivo, po. The method, boiled down:
as §2

The subject of data set [9] is Canis familiaris. In words: Duration of action to obtain >20% ex vivo collagen induced platelet aggregation was reported, after 5 mg/kg (post-ig) into dogs. The data set is classed as functional, Canis lupus familiaris. The method, boiled down: as §1
A short description of data set [10]: Area under curve was determined by HPLC at a dosage of 2.27 mg/kg administered intravenously by bolus method in dog. The data set is classed as ADME, organism-based, Canis lupus familiaris. Set-up: dose 2.27 mg/kg, route intravenous. As to conditions: in vivo, iv. The method, boiled down: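 Female dogs (7–12 kg, n = 3), fasted 18 h. Aqueous saline solution injected into a radial vein (0.5 mL/kg) over 2–3 min. Femoral vein blood (3.5 mL) taken at 0.25, 0.5, 1, 2, 3, 5, 8, 13 and 24 h, put on ice, centrifuged, plasma held at –20 °C. Acid level in plasma measured by HPLC; AUC by trapezoidal method extrapolated to infinity and back to zero.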

Data set [11] deals with Canis familiaris. The data set can be described thus: Duration of action to obtain >20% ex vivo collagen induced platelet aggregation was reported, after 20 mg/kg (post-ig) into dogs; duration of time >6, <24. The data set is classed as functional, Canis lupus familiaris. The procedure, abridged: as §1
For data set [12], the system named is Canis familiaris. The data set can be described thus: Duration of action to obtain >20% ex vivo collagen induced platelet aggregation was reported, after […] 5 mg/kg orally (post-ig) into dogs. Particulars: route oral. The format is functional, Canis lupus familiaris. The procedure, abridged: as §1
Data set [13] relates to Canis familiaris. In words: Duration of action to obtain >20% ex vivo collagen induced platelet aggregation was reported, after 20 mg/kg (post-ig) into dogs; Duration of time >6, < 24. The data set is classed as functional, Canis lupus familiaris. The procedure, abridged: as §1

Experimental findings from ChEMBL document CHEMBL1128602, “Potent in vitro and in vivo inhibitors of platelet aggregation based upon the Arg-Gly-Asp sequence of fibrinogen. (Aminobenzamidino)succinyl (ABAS) series of orally active fibrinogen receptor antagonists” (J Med Chem, 1995) are described below.

`CCOC(=O)CC(C)NC(=O)CCC(=O)Nc1ccc(C(=N)N)cc1` (stereo not drawn): the Duration time in the data set on Canis familiaris [1] is above 30 h.

In turn, `CCOC(=O)CC(NC(=O)CCCCc1ccc(C(=N)N)cc1)c1ccccc1` (stereo not drawn) came in with a Duration time with Canis familiaris [2] above 6 h.

On to `CCOC(=O)CC(Cc1ccccc1)NC(=O)CCCCc1ccc(C(=N)N)cc1` (stereo not drawn), for which the Duration time in the data set on Canis familiaris [3] is above 3 h.

Regarding `C#C[C@H](CC(=O)OCC)NC(=O)CCC(=O)Nc1ccc(C(=N)N)cc1` [XEMILOFIBAN], the AUC is 31700 ng·h/mL in [4], 2660 ng·h/mL in the data set with Canis familiaris [5], 31200 ng·h/mL with Canis familiaris [6] and 2730 ng·h/mL in the data set with Canis familiaris [8]. The same compound returned a Duration time with Canis familiaris [7] above 24 h.

On to `CCOC(=O)CC(NC(=O)CCC(=O)Nc1ccc(C(=N)N)cc1)c1ccc(OCC)nc1` (stereo not drawn), for which the Duration time in the data set on Canis familiaris [9] is below 6 h.

Compound `C=CC(CC(=O)OCC)NC(=O)CCC(=O)Nc1ccc(C(=N)N)cc1` (stereo not drawn) returned a Duration time in the data set on Canis familiaris [1] above 24 h.

For `CCOC(=O)CC(NC(=O)CCC(=O)Nc1ccc(C(=N)N)cc1)c1cccnc1` (stereo not drawn), the figures for the Duration time in the data set on Canis familiaris [9] and in the data set on Canis familiaris [7] were above 6 h and above 24 h, respectively.

`C#C[C@H](CC(=O)O)NC(=O)CCC(=O)Nc1ccc(C(=N)N)cc1` returned an AUC in data set [10] of 2490 ng·h/mL.

For `CCOC(=O)CC(C)NC(=O)CCCCc1ccc(C(=N)N)cc1` (stereo not drawn), in the data set with Canis familiaris [11], the Duration time is above 6 h.

On to `CCOC(=O)CC(NC(=O)CCC(=O)Nc1ccc(C(=N)N)cc1)c1cnc2ccccc2c1` (stereo not drawn), for which, in the data set on Canis familiaris [9], the Duration time is below 6 h.

On to `CCOC(=O)CC(NC(=O)CCC(=O)Nc1ccc(C(=N)N)cc1)c1ccc2c(c1)OCO2` (stereo not drawn), for which, in the data set on Canis familiaris [12], the Duration time is above 24 h.

Regarding `CCOC(=O)CC(NC(=O)CCC(=O)Nc1ccc(C(=N)N)cc1)c1ccccc1` (stereo not drawn), the Duration time in the data set with Canis familiaris [13] was above 6 h.

On to `CCOC(=O)CC(Cc1ccccc1)NC(=O)CCC(=O)Nc1ccc(C(=N)N)cc1` (stereo not drawn), for which the Duration time in the data set on Canis familiaris [11] was above 6 h.

The AUC is the area under the concentration-time curve, a measure of exposure. Lower therefore signals low exposure.
